According to ChEMBL document CHEMBL1649446, “Comparative antipneumococcal activities of sulopenem and other drugs” (2009):
Converted amounts (≈) assume the structure as drawn.

Tests used:
Format in all cases: functional
Streptococcus pneumoniae [1] = test: Antimicrobial activity against Streptococcus pneumoniae 1 by time-kill analysis
Procedure, shortened: (§1)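 Time-kill in cation-adjusted Mueller-Hinton broth with 5% lysed horse blood; inocula 5 × 105 to 5 × 10^6 CFU/ml; drugs at MIC, 2× and 4× MIC; 35°C shaking water bath; viable counts at 0, 3, 6, 12 and 24 h. Bactericidal if ≥3 log10 CFU/ml (99.9%) reduction from original inoculum; 90% and 99% killing also scored.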

Streptococcus pneumoniae [2] = test: Antimicrobial activity against Streptococcus pneumoniae 4 by time-kill analysis
Procedure, shortened: as §1, with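 “12,” for “12 and”, “=” for “if”, “drop” for “reduction”, “90%/99%/99.9%” for “90% and 99%”, “scored per strain.” for “also scored.”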

Streptococcus pneumoniae [3] = test: Antimicrobial activity against Streptococcus pneumoniae 5 by time-kill analysis; procedure, shortened: as §1
Streptococcus pneumoniae [4] = test: Antimicrobial activity against Streptococcus pneumoniae 7 by time-kill analysis
Procedure, shortened: as §1, with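 “12,” for “12 and”, “=” for “if”, “drop” for “reduction”, “90%/99%/99.9%” for “90% and 99%”, “scored per strain.” for “also scored.”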

Streptococcus pneumoniae [5] = test: Antimicrobial activity against Streptococcus pneumoniae 11 by time-kill analysis
Procedure, shortened: as §1, with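 “12,” for “12 and”, “=” for “if”, “drop” for “reduction”, “90%/99%/99.9%” for “90% and 99%”, “scored per strain.” for “also scored.”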

Streptococcus pneumoniae [6] = test: Antimicrobial activity against Streptococcus pneumoniae isolate 24 by agar dilution method
Streptococcus pneumoniae [7] = test: Antimicrobial activity against Streptococcus pneumoniae isolate 37 by agar dilution method
Procedure, shortened: (§2)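 Agar dilution MIC on Mueller-Hinton agar with 5% sheep blood, inocula 10^4 CFU/spot; amoxicillin-clavulanate combined 1:2; S. pneumoniae ATCC 49619 quality control each run.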

Streptococcus pneumoniae [8] = test: Antimicrobial activity against Streptococcus pneumoniae isolate 1055 by agar dilution method
Streptococcus pneumoniae [9] = test: Antimicrobial activity against Streptococcus pneumoniae isolate 1146 by agar dilution method; procedure, shortened: as §2
Streptococcus pneumoniae [10] = test: Antimicrobial activity against Streptococcus pneumoniae isolate 1147 by agar dilution method; procedure, shortened: as §2
Streptococcus pneumoniae [11] = test: Antimicrobial activity against Streptococcus pneumoniae isolate 1564 by agar dilution method
Streptococcus pneumoniae [12] = test: Antimicrobial activity against Streptococcus pneumoniae isolate 2688 by agar dilution method; procedure, shortened: as §2
Streptococcus pneumoniae [13] = test: Antimicrobial activity against Streptococcus pneumoniae isolate 2880 by agar dilution method; procedure, shortened: as §2
Streptococcus pneumoniae [14] = test: Antimicrobial activity against Streptococcus pneumoniae isolate 3681 by agar dilution method; procedure, shortened: as §2
Streptococcus pneumoniae [15] = test: Antimicrobial activity against Streptococcus pneumoniae isolate 3791 by agar dilution method; procedure, shortened: as §2
Streptococcus pneumoniae [16] = test: Antimicrobial activity against penicillin-susceptible Streptococcus pneumoniae by agar dilution method
Streptococcus pneumoniae [17] = test: Antimicrobial activity against penicillin-intermediate Streptococcus pneumoniae by agar dilution method
Streptococcus pneumoniae [18] = test: Antimicrobial activity against penicillin-resistant Streptococcus pneumoniae by agar dilution method; procedure, shortened: as §2
Streptococcus pneumoniae [19] = test: Antimicrobial activity against Streptococcus pneumoniae 19A by agar dilution method; procedure, shortened: as §2
Streptococcus pneumoniae [20] = test: Antimicrobial activity against Streptococcus pneumoniae isolate 33 by agar dilution method; procedure, shortened: as §2
Streptococcus pneumoniae [21] = test: Antimicrobial activity against Streptococcus pneumoniae isolate 1384 by agar dilution method; procedure, shortened: as §2
Streptococcus pneumoniae [22] = test: Antimicrobial activity against Streptococcus pneumoniae isolate 1394 by agar dilution method
Streptococcus pneumoniae [23] = test: Antimicrobial activity against Streptococcus pneumoniae isolate 1397 by agar dilution method; procedure, shortened: as §2
Streptococcus pneumoniae [24] = test: Antimicrobial activity against Streptococcus pneumoniae isolate 1424 by agar dilution method; procedure, shortened: as §2
Streptococcus pneumoniae [25] = test: Antimicrobial activity against Streptococcus pneumoniae isolate 2617 by agar dilution method; procedure, shortened: as §2
Streptococcus pneumoniae [26] = test: Antimicrobial activity against Streptococcus pneumoniae isolate 2686 by agar dilution method; procedure, shortened: as §2
Streptococcus pneumoniae [27] = test: Antimicrobial activity against Streptococcus pneumoniae isolate 2874 by agar dilution method; procedure, shortened: as §2
Streptococcus pneumoniae [28] = test: Antimicrobial activity against Streptococcus pneumoniae isolate 3260 by agar dilution method
Streptococcus pneumoniae [29] = test: Antimicrobial activity against Streptococcus pneumoniae isolate 3263 by agar dilution method
Streptococcus pneumoniae [30] = test: Antimicrobial activity against Streptococcus pneumoniae isolate 3275 by agar dilution method; procedure, shortened: as §2
Streptococcus pneumoniae [31] = test: Antimicrobial activity against Streptococcus pneumoniae isolate 3282 by agar dilution method
Streptococcus pneumoniae [32] = test: Antimicrobial activity against Streptococcus pneumoniae isolate 3346 by agar dilution method
Streptococcus pneumoniae [33] = test: Antimicrobial activity against Streptococcus pneumoniae isolate 3374 by agar dilution method; procedure, shortened: as §2
Streptococcus pneumoniae [34] = test: Antimicrobial activity against Streptococcus pneumoniae isolate 3412 by agar dilution method; procedure, shortened: as §2
Streptococcus pneumoniae [35] = test: Antimicrobial activity against Streptococcus pneumoniae isolate 3455 by agar dilution method
Streptococcus pneumoniae [36] = test: Antimicrobial activity against Streptococcus pneumoniae isolate 3458 by agar dilution method
Streptococcus pneumoniae [37] = test: Antimicrobial activity against Streptococcus pneumoniae isolate 3481 by agar dilution method; procedure, shortened: as §2
Streptococcus pneumoniae [38] = test: Antimicrobial activity against Streptococcus pneumoniae isolate 3587 by agar dilution method
Streptococcus pneumoniae [39] = test: Antimicrobial activity against Streptococcus pneumoniae isolate 4747 by agar dilution method; procedure, shortened: as §2
Streptococcus pneumoniae [40] = test: Antimicrobial activity against Streptococcus pneumoniae isolate 4755 by agar dilution method; procedure, shortened: as §2

## O=C(O)c1cn(C2CC2)c2cc(N3CCNCC3)c(F)cc2c1=O [CIPROFLOXACIN]
Streptococcus pneumoniae [1]
  MIC: > 32 µg/mL
Streptococcus pneumoniae [2]
  MIC: 16 µg/mL (≈ 48.3 µM)
Streptococcus pneumoniae [3]
  MIC: 1 µg/mL (≈ 3.02 µM)
Streptococcus pneumoniae [4]
  MIC: 1 µg/mL (≈ 3.02 µM)
Streptococcus pneumoniae [5]
  MIC: 1 µg/mL (≈ 3.02 µM)
Streptococcus pneumoniae [6]
  MIC: 1 µg/mL (≈ 3.02 µM)
Streptococcus pneumoniae [7]
  MIC: 1 µg/mL (≈ 3.02 µM)
Streptococcus pneumoniae [8]
  MIC: 32 µg/mL (≈ 96.6 µM)
Streptococcus pneumoniae [9]
  MIC: 32 µg/mL (≈ 96.6 µM)
Streptococcus pneumoniae [10]
  MIC: 32 µg/mL (≈ 96.6 µM)
Streptococcus pneumoniae [11]
  MIC: 1 µg/mL (≈ 3.02 µM)
Streptococcus pneumoniae [12]
  MIC: 1 µg/mL (≈ 3.02 µM)
Streptococcus pneumoniae [13]
  MIC: 1 µg/mL (≈ 3.02 µM)
Streptococcus pneumoniae [14]
  MIC: 1 µg/mL (≈ 3.02 µM)
Streptococcus pneumoniae [15]
  MIC: 1 µg/mL (≈ 3.02 µM)

## CC[C@H]1OC(=O)[C@H](C)[C@@H](O[C@H]2C[C@@](C)(OC)[C@@H](O)[C@H](C)O2)[C@H](C)[C@@H](O[C@@H]2O[C@H](C)C[C@H](N(C)C)[C@H]2O)[C@](C)(OC)C[C@@H](C)C(=O)[C@H](C)[C@@H](O)[C@]1(C)O [CLARITHROMYCIN]
Streptococcus pneumoniae [16]
  MIC50: 0.5 µg/mL (≈ 0.668 µM)
  MIC90: > 64 µg/mL
Streptococcus pneumoniae [17]
  MIC50: 1 µg/mL (≈ 1.34 µM)
  MIC90: > 64 µg/mL
Streptococcus pneumoniae [18]
  MIC50: 0.06 µg/mL (≈ 0.0802 µM)
Streptococcus pneumoniae [19]
  MIC50: > 64 µg/mL
  MIC90: > 64 µg/mL
Streptococcus pneumoniae [6]
  MIC: > 64 µg/mL
Streptococcus pneumoniae [20]
  MIC: 0.03 µg/mL (≈ 0.0401 µM)
Streptococcus pneumoniae [7]
  MIC: > 64 µg/mL
Streptococcus pneumoniae [8]
  MIC: 32 µg/mL (≈ 42.8 µM)
Streptococcus pneumoniae [9]
  MIC: 2 µg/mL (≈ 2.67 µM)
Streptococcus pneumoniae [10]
  MIC: 1 µg/mL (≈ 1.34 µM)
Streptococcus pneumoniae [21]
  MIC: 64 µg/mL (≈ 85.6 µM)
Streptococcus pneumoniae [22]
  MIC: 64 µg/mL (≈ 85.6 µM)
Streptococcus pneumoniae [23]
  MIC: 64 µg/mL (≈ 85.6 µM)
Streptococcus pneumoniae [24]
  MIC: 16 µg/mL (≈ 21.4 µM)
Streptococcus pneumoniae [11]
  MIC: 32 µg/mL (≈ 42.8 µM)
Streptococcus pneumoniae [25]
  MIC: 0.03 µg/mL (≈ 0.0401 µM)
Streptococcus pneumoniae [26]
  MIC: 16 µg/mL (≈ 21.4 µM)
Streptococcus pneumoniae [12]
  MIC: 32 µg/mL (≈ 42.8 µM)
Streptococcus pneumoniae [27]
  MIC: 32 µg/mL (≈ 42.8 µM)
Streptococcus pneumoniae [13]
  MIC: 8 µg/mL (≈ 10.7 µM)
Streptococcus pneumoniae [28]
  MIC: > 64 µg/mL
Streptococcus pneumoniae [29]
  MIC: > 64 µg/mL
Streptococcus pneumoniae [30]
  MIC: > 64 µg/mL
Streptococcus pneumoniae [31]
  MIC: > 64 µg/mL
Streptococcus pneumoniae [32]
  MIC: > 64 µg/mL
Streptococcus pneumoniae [33]
  MIC: 32 µg/mL (≈ 42.8 µM)
Streptococcus pneumoniae [34]
  MIC: 32 µg/mL (≈ 42.8 µM)
Streptococcus pneumoniae [35]
  MIC: > 64 µg/mL
Streptococcus pneumoniae [36]
  MIC: > 64 µg/mL
Streptococcus pneumoniae [37]
  MIC: > 64 µg/mL
Streptococcus pneumoniae [38]
  MIC: > 64 µg/mL
Streptococcus pneumoniae [14]
  MIC: 0.03 µg/mL (≈ 0.0401 µM)
Streptococcus pneumoniae [15]
  MIC: 32 µg/mL (≈ 42.8 µM)
Streptococcus pneumoniae [39]
  MIC: 64 µg/mL (≈ 85.6 µM)
Streptococcus pneumoniae [40]
  MIC: > 64 µg/mL
